High-throughput results deposited in PubChem by several laboratories.
WT yeast gro inh – growth inhibition of WT strain, primary screen, mitochondrial fusion inhibitor project, WT and mutant strains, chemical genetic; inhibition, % at 10 µM; mitochondrial fusion phenotypic screen; AID 1362, 2008; 190,000 compounds, 2.1% hits; in the data active = inhibition above about 58%; tested in S. cerevisiae
RAM inhibit – inhibitors of the yeast RAM network, primary screen, dse1pr::URA3 reporter, 5-FOA selection | S. cerevisiae dse1pr::URA3 reporter, 5-FOA growth OD615, 2 d; analog-sensitive cbk1-as2 kinase mutant strain | inhibition, % at 50 µM | 190,000 compounds, 1.8% hits;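 active = inhibition above a set limit, 3 SD over mean compound inhibition, cut at about 8.4% in these data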;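 note: inhibition rescues growth on 5-FOA so higher OD means more RAM inhibition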
ABCB1 inh – ABCB1 efflux pump inhibitors, primary screen, cell-based, multiplex, flow cytometry, ABCG2 counter-screen | ATP-dependent translocase ABCB1 (Homo sapiens), P08183 | CCRF-Adr cells, JC-1 efflux | inhibition, % at 6.6 µM | 190,000 compounds, 0.067% hits; in the data active = inhibition above about 40%;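 note: higher value means more JC-1 retained so stronger ABCB1 efflux block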
ABCG2 block – ABCG2 efflux pump inhibitors, primary screen, multiplex with ABCB1, IgMXP3 cells, flow cytometry; Broad substrate specificity ATP-binding cassette transporter ABCG2 (Homo sapiens), Q9UNQ0; JC-1 efflux; inhibition, % at 6.6 µM; 190,000 compounds, 0.1% hits; AID 1325, 2008;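 active = inhibition above 80%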
Target sequence (Q9UNQ0 whole entry, looked up): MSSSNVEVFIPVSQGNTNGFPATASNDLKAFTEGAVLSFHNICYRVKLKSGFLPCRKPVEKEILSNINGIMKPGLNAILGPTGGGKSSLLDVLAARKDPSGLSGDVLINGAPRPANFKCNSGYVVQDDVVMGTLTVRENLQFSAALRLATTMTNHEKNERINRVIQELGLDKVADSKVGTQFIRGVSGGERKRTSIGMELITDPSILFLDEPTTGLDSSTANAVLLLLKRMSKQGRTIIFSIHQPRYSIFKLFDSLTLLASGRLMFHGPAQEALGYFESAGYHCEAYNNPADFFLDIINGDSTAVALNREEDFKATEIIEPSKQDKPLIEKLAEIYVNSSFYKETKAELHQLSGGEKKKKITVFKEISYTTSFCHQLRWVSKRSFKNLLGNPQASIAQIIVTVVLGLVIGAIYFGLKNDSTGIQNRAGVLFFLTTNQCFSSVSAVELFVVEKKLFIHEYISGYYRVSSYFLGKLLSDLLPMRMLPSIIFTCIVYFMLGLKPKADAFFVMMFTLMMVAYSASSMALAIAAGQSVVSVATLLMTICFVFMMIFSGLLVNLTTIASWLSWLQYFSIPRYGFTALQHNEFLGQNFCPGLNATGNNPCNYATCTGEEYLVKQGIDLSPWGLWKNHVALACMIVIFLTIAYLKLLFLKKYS
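Test system: ABCG2 IgMXP3 and barcoded ABCB1 CCRF-Adr cell mix; Schedule: cells with compound and JC-1, 10 min at 25 °C, rotating, no wash; Technique: flow cytometry of retained JC-1 fluorescence; Measure: % inhibition of efflux relative to nicardipine and DMSO; Controls: nicardipine high and DMSO low controls.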
Lmaj promast – Leishmania major promastigote growth inhibition, primary screen; inhibition, % at 10 µM; Leishmania major promastigotes, resazurin fluorescence viability; AID 1063, 2008; 200,000 compounds, 9% hits; in the data active = inhibition above about 50%;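 note: promastigotes grown with compound for 44 hours at 28 °C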
A number is an active result; 0 = inactive; - = no result given. Hits are enriched below; roughly 12% of the tested compounds scored in any of these assays.

SMILES | WT yeast gro inh | RAM inhibit | ABCB1 inh | ABCG2 block | Lmaj promast
C/C(=N\NC(=O)Cc1c[nH]c2ccccc12)c1ccc2ccccc2c1 | 0 | 0 | 0 | 0 | 54.6
CN(C)S(=O)(=O)c1cccc(NC(=O)COC(=O)c2c[nH]c(=O)[nH]c2=O)c1 | 0 | 0 | 0 | 0 | 0
CC(=O)Nc1ccccc1/C=C/c1ccc2c(C)cc(C)c(O)c2n1 | 77.3 | 0 | 0 | 0 | 0
O=C(CSc1nc2cc(Cl)ccc2o1)NCCc1ccccc1 | 68 | 0 | 0 | 0 | 0
O=C(CNC(=O)c1ccncc1)N/N=C/c1cc(Br)ccc1O | 0 | 0 | 0 | 0 | 98
COc1cc(OC)c(-c2nn3c(C4CCCCC4)nnc3s2)cc1OC | 0 | 0 | - | - | 56
Cc1cc(C)n(C(CC(=O)O)C(=O)O)n1 (centres undefined) | 0 | 0 | 0 | 0 | 0
COc1ccc(C(=O)N(c2ccc(OC)cc2)S(=O)(=O)c2cccs2)cc1 | 73.7 | 0 | 0 | 0 | 76.5
O=C(NCc1ccccn1)C(=O)Nc1nc(C23CC4CC(CC(C4)C2)C3)cs1 | 71 | 0 | 0 | 0 | 68
Cc1noc(C)c1S(=O)(=O)N1CCC(C(=O)N2CCC(N3CCCCC3)CC2)CC1 | 0 | 0 | 0 | 0 | 0
COc1cc(OC)cc(C(=O)NNC(=S)NCc2ccco2)c1 | 0 | 0 | 0 | 0 | 0
Cc1ccc(-c2nnc(Nc3ccc4c(c3)OCO4)c3ccccc23)cc1S(=O)(=O)NCCO | 0 | 0 | 0 | 0 | 76.8
CCOC(=O)CNC(=S)n1ncnc1N | 0 | 0 | 0 | 0 | 0
O=C(CCc1c[nH]c2ccccc12)NCC1COc2ccccc2O1 (centres undefined) | 0 | 0 | 0 | 0 | 0
O=C1[C@@H]2Cc3c([nH]c4ccccc34)[C@@H](c3ccccc3)N2C(=O)[C@@H]2Cc3c([nH]c4ccccc34)[C@@H](c3ccccc3)N12 | 0 | 0 | 0 | 0 | 76
CC(C)Cn1cc(Cl)c(=O)n(CC(C)C)c1=O | 0 | 0 | 0 | 0 | 0
O=C(NCCNC(=O)c1cc(OCC(F)(F)F)ccc1OCC(F)(F)F)Nc1ccccc1 | 0 | 8.7 | 0 | 0 | 0
CC(C)NC(=O)c1cc(-c2ccco2)nn1-c1ccc(Cl)cc1 | 0 | 0 | 0 | 0 | 50
COc1ccc(N2C(=O)C3[C@@H](C2=O)C2(Cl)C(Cl)=C(Cl)C3(Cl)C2(OC)OC)cc1 (some centres undefined) | 0 | 0 | 0 | 0 | 0
O=C1Nc2ccccc2N(O)N1c1ccc(S(=O)(=O)N2CCOCC2)cc1 | 0 | 0 | 0 | 0 | 0
Cc1ccc(Nc2nnc(SCC(=O)N(C)C3CCS(=O)(=O)C3)s2)cc1 (centres undefined) | 0 | 0 | 0 | 0 | 56
COC(=O)CN1C(=S)N(c2ccc(OC)cc2)C(=O)/C1=C/c1cccs1 | 0 | 0 | - | 0 | 69.0
Cc1ccc(-n2cc(C(=O)c3ccc(F)cc3)nn2)cc1Cl | 68 | 0 | 0 | 0 | 0
O=C(c1ccc(Cl)cc1)N1CCN(c2ccc(F)cc2)CC1 | 71 | 0 | 0 | 0 | 0
CC(C)OC(=O)c1cc(C(=O)c2cc(F)ccc2O)coc1=N | 0 | 0 | 0 | 0 | 0
SMILES | WT yeast gro inh | RAM inhibit | ABCB1 inh | ABCG2 block | Lmaj promast
CCOC(=O)c1ccc(NC(=O)CSc2nnnn2CCCO)cc1 | 0 | 0 | 0 | 0 | 0
O=C(NC1(C(=O)NC2CCCC2)CCCCC1)c1ccc2c(c1)OCO2 | 0 | 0 | 0 | 0 | 57
O=C(C1CCC(CNc2nc(=S)[nH]c3ccccc23)CC1)N1CCN(c2ccc(F)cc2)CC1 (centres undefined) | 0 | 0 | 0 | 0 | 0
O=C(NCCN1CCOCC1)C1CCC(=O)N1Cc1ccccc1Cl (centres undefined) | 0 | 0 | 0 | 0 | 0
CCOC1(c2ccccc2)OC(=O)c2ccccc21 (centres undefined) | 0 | 0 | - | 0 | 0
CC12CC(NC(=O)N1c1ccc(C(=O)N3CCN(c4ccccn4)CC3)cc1)c1ccccc1O2 (centres undefined) | 0 | 0 | 0 | 0 | 0
CCOC(=O)N1CCN(c2cc(N3CCOCC3)c(F)cc2[N+](=O)[O-])CC1 | 0 | 0 | 0 | 0 | 0
COc1ccc(Br)cc1S(=O)(=O)n1ccnc1 | 0 | 0 | 0 | 0 | 62.9
CCOC(=O)CC(NC(=O)C1c2ccccc2Oc2ccccc21)c1ccccc1Cl (centres undefined) | 0 | 0 | 0 | 0 | 0
CCCOC(=O)c1ccc(NC(=O)/C=C/c2cccs2)cc1 | 0 | 10 | 0 | 0 | 0
O=c1nc2n(c3ncccc13)CCCCC2 | 0 | 0 | 0 | 0 | 0
COC(=O)c1ccc2c(c1)C(C)(C)C(/C=C/c1ccccc1O)=[N+]2C | 0 | 0 | 0 | 0 | 101
